Results from ChEMBL document CHEMBL1145017, “Synthesis and in vivo antitumor activity of poly(l-glutamic acid) conjugates of 20S-camptothecin” (J Med Chem, 2003).
Values after ≈ are worked out from the molar mass of the structure shown.

Key:
Mus musculus [1] = experiment: Effect on in Vivo Growth of s.c. B-16 Melanomas in mice measured ad difference of average times for tumors to reach a volume of 500 mm**3 between treatment and control groups at dose of 35 mg/kg; format: functional
Mus musculus [2] = experiment: Maximum tolerated dose (MTD) in mice bearing s.c. B-16 Melanomas; format: functional
Mus musculus [3] = organism: Mus musculus; experiment: Maximum tolerated dose (MTD) in mice; format: functional
Mus musculus [4] = experiment: Effect on in Vivo Growth of s.c. HT-29 […] in mice measured ad difference of average times for tumors to reach a volume of 500 mm**3 between treatment and control groups at dose of 20 mg/kg; format: functional
Outline: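 Athymic nude mice bearing human HT-29 colon carcinoma cells got a single bolus ip injection of conjugate, dosed in mg CPT equivalent/kg. Tumor growth delay (days) is the difference in average time for tumors to reach 500 mm³ between treated and control groups. Significance was tested by Student's t-test against vehicle.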

Mus musculus [5] = experiment: Effect on in Vivo Growth of s.c. B-16 Melanomas in mice measured ad difference of average times for tumors to reach a volume of 500 mm**3 between treatment and control groups at dose of 60 mg/kg; format: functional
[6] = Aqueous solubility was measured; format: physicochemical
Outline: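 Conjugate dissolved in aqueous Na₂HPO₄ (0.1 M, pH 7.4) at 37 °C; solubility expressed as mg of conjugate per mL.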

Mus musculus [7] = experiment: Effect on in Vivo Growth of s.c. HT-29 […] in mice measured ad difference of average times for tumors to reach a volume of 500 mm**3 between treatment and control groups at dose of 24 mg/kg; format: functional
Outline: (§1)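 Athymic nude mice bearing human HT-29 colon or NCI-H460 lung carcinoma cells were given a single bolus ip injection, dosed as mg CPT equivalent/kg. Endpoint was TGD in days, the difference in mean time to reach 500 mm³ tumor volume between treated and control groups. Student's t-test vs vehicle.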

Mus musculus [8] = experiment: Effect on in Vivo Growth of s.c. HT-29 […] in mice measured ad difference of average times for tumors to reach a volume of 500 mm**3 between treatment and control groups at dose of 28 mg/kg; format: functional; outline: as §1
Mus musculus [9] = experiment: Effect on in Vivo Growth of s.c. B-16 Melanomas in mice measured ad difference of average times for tumors to reach a volume of 500 mm**3 between treatment and control groups at dose of 48 mg/kg; format: functional
Mus musculus [10] = experiment: Effect on in Vivo Growth of s.c. B-16 Melanomas in mice measured ad difference of average times for tumors to reach a volume of 500 mm**3 between treatment and control groups at dose of 41 mg/kg; format: functional
Mus musculus [11] = experiment: Effect on in Vivo Growth of s.c. B-16 Melanomas in mice measured ad difference of average times for tumors to reach a volume of 500 mm**3 between treatment and control groups at dose of 75 mg/kg; format: functional

CC[C@@]1(OC(=O)CCCOC(=O)CC[C@H](N)C(=O)O)C(=O)OCc2c1cc1n(c2=O)Cc2cc3ccccc3nc2-1
TGD (Mus musculus [1]): 3 days | MTD (Mus musculus [2]): ~35 (mg of CPT) kg-1

CC[C@@]1(O)C(=O)OCc2c1cc1n(c2=O)Cc2cc3ccccc3nc2-1 [CAMPTOTHECIN]
MTD (Mus musculus [3]): ~20 (mg of CPT) kg-1 | TGD (Mus musculus [4]): 17 days

CC[C@@]1(OC(=O)CNC(=O)CC[C@H](N)C(=O)O)C(=O)OCc2c1cc1n(c2=O)Cc2cc3ccccc3nc2-1
TGD (Mus musculus [1]): 2 days | MTD (Mus musculus [2]): ~40 (mg of CPT) kg-1

CC[C@@]1(OC(=O)CCCNC(=O)CC[C@H](N)C(=O)O)C(=O)OCc2c1cc1n(c2=O)Cc2cc3ccccc3nc2-1
MTD (Mus musculus [2]): >=60 (mg of CPT) kg-1 | TGD (Mus musculus [5]): 1 days

CC[C@@]1(OC(=O)CNC(=O)CNC(=O)CNC(=O)CC[C@H](N)C(=O)O)C(=O)OCc2c1cc1n(c2=O)Cc2cc3ccccc3nc2-1
MTD (Mus musculus [3]): <34 (mg of CPT) kg-1 | solubility [6]: 33 mg/mL (≈ 50.9 mM) | TGD (Mus musculus [7]): 7 days

CC[C@@]1(OC(=O)CNC(=O)CNC(=O)CC[C@H](N)C(=O)O)C(=O)OCc2c1cc1n(c2=O)Cc2cc3ccccc3nc2-1
MTD (Mus musculus [3]): >=28 (mg of CPT) kg-1 | solubility [6]: 34 mg/mL (≈ 57.5 mM) | TGD (Mus musculus [8]): 4 days

CC[C@@]1(OC(=O)CC[C@H](N)C(=O)O)C(=O)OCc2c1cc1n(c2=O)Cc2cc3ccccc3nc2-1
TGD (Mus musculus [9]): 4 days | MTD (Mus musculus [2]): >=48 (mg of CPT) kg-1

CC[C@@]1(OC(=O)CCC(NC(=O)CC[C@H](N)C(=O)O)C(=O)O)C(=O)OCc2c1cc1n(c2=O)Cc2cc3ccccc3nc2-1 (stereo not given in full)
TGD (Mus musculus [10]): 1 days | MTD (Mus musculus [2]): >=41 (mg of CPT) kg-1

CC[C@@]1(OC(=O)COC(=O)CC[C@H](N)C(=O)O)C(=O)OCc2c1cc1n(c2=O)Cc2cc3ccccc3nc2-1
MTD (Mus musculus [2]): >=75 (mg of CPT) kg-1 | TGD (Mus musculus [11]): 4 days
